What was measured:
[1] = target: T1, Potassium voltage-gated channel subfamily A member 5 (Homo sapiens, UniProt P22460); assay: Inhibition of recombinant human Kv1.5 expressed in CHO cells by IonWork high-throughput electrophysiology assay; assay type: cell-based
Procedure, shortened: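 Kv1.5 current recorded in CHO cells by IonWorks HT automated electrophysiology. IC50 is the average of 2 measurements unless n=1 is noted.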

[2] = target: Potassium voltage-gated channel subfamily E member 1 (Homo sapiens, UniProt P15382); assay: Inhibition of IKs (unknown origin)
[3] = target: Cytochrome P450 2D6 (Homo sapiens, UniProt P10635); assay: Inhibition of CYP2D6 (unknown origin); assay type: ADME
Sequence of Cytochrome P450 2D6 (P10635 whole entry): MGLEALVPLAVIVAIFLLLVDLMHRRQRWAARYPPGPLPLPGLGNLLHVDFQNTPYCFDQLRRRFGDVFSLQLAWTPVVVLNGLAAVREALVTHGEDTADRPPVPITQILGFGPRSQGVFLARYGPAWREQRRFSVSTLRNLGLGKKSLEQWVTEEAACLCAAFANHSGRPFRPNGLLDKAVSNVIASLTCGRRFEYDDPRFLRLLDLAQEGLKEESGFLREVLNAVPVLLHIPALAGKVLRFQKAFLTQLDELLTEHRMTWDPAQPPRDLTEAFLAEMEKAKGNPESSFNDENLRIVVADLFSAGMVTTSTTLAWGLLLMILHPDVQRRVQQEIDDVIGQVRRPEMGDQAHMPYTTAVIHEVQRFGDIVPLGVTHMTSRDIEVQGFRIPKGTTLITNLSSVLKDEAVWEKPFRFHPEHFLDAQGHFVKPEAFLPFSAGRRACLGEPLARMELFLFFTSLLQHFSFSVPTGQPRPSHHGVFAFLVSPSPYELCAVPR

[4] = Lipophilicity, log D of the compound by chromatographic method; assay type: physicochemical
Procedure, shortened: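 Lipophilicity (log D) measured by a chromatographic method.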

[5] = Intrinsic clearance in human liver microsomes; assay type: ADME, Microsome; conditions: read-out: CLH
[6] = target: Cytochrome P450 3A4 (Homo sapiens, UniProt P08684); assay: Drug metabolism in human hepatocytes assessed as CYP3A4-mediated drug metabolism; assay type: ADME, cell-based
Sequence of Cytochrome P450 3A4 (P08684 whole entry): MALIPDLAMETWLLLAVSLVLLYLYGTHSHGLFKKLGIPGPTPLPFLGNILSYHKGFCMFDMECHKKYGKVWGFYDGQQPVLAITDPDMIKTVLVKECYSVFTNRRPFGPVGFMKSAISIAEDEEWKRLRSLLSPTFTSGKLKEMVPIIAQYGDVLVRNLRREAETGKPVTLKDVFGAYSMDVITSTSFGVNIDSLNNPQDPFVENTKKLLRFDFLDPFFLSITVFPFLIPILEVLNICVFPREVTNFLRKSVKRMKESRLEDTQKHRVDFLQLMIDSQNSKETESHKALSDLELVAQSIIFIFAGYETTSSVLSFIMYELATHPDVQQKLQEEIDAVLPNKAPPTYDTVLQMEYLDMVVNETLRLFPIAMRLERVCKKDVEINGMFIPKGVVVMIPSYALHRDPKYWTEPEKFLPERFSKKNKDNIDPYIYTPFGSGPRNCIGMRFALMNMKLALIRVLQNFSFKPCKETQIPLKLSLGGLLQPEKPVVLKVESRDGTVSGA

[7] = Renal clearance in dog; assay type: ADME, Canis lupus familiaris; conditions: in vivo
[8] = Plasma clearance in dog; assay type: ADME, Canis lupus familiaris
[9] = target: Voltage-gated inwardly rectifying potassium channel KCNH2 (Homo sapiens, UniProt Q12809); assay: Inhibition of human ERG
Sequence of Voltage-gated inwardly rectifying potassium channel KCNH2 (Q12809 whole entry): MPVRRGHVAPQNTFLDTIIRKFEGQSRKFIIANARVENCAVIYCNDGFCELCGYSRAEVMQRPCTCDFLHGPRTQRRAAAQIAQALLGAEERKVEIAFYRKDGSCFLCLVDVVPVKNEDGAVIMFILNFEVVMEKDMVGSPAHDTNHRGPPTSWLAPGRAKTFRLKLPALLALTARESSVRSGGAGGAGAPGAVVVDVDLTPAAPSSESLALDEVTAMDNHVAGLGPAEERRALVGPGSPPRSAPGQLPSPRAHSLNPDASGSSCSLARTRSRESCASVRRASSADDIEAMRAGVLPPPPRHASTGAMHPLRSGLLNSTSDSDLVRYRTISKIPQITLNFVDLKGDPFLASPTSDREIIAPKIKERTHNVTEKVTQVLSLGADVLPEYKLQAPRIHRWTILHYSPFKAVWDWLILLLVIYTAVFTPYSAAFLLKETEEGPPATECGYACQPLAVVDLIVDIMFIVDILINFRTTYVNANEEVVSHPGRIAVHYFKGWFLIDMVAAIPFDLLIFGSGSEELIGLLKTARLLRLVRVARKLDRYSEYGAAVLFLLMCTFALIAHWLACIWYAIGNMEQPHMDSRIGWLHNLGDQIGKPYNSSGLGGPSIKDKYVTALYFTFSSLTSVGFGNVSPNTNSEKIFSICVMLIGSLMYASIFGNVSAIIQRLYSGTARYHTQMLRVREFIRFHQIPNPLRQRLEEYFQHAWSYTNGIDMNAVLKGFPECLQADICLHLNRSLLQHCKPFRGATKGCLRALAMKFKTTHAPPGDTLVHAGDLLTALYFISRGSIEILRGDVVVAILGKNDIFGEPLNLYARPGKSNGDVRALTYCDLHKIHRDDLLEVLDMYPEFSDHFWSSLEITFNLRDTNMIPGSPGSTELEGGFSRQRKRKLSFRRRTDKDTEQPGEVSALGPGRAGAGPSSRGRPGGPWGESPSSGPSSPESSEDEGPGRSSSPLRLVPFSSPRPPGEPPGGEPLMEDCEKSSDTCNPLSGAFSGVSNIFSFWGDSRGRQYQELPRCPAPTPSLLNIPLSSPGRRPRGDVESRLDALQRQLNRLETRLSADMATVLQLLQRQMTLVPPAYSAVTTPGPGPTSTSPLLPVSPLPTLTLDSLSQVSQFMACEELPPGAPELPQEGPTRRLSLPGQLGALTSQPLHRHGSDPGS

[10] = Drug excretion in dog urine; assay type: ADME, Canis lupus familiaris; conditions: read-out: Drug excretion
[11] = target: T1, Potassium voltage-gated channel subfamily A member 5; assay: Inhibition of Kv1.5 in human atrial myocytes assessed as blockade of Ikur current; assay type: cell-based
[12] = test system: Oryctolagus cuniculus; assay: Antiarrhythmic activity in iv dosed anesthetized rabbit assessed as free compound plasma exposure which prolongs the right atrial effective refractory period by 20 milliseconds measured after 20 mins by electrophysiological analysis; assay type: functional
Procedure, shortened: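 Anesthetized rabbits received increasing intravenous infusions of test compound. Right atrial effective refractory period was measured 20 min after each dose. Value is the free plasma exposure giving a 20 ms RAERP prolongation.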

[13] = organism: Canis familiaris; assay: Antiarrhythmic activity in rapid atrial pacing dog model of atrial fibrillation assessed as unbound plasma concentration required to convert atrial fibrillation to sinus rhythm; assay type: functional, Canis lupus familiaris
Procedure, shortened: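 Rapid atrial pacing dog model of AF (n=12). Read-out was conversion of AF to sinus rhythm, with the unbound plasma concentration at conversion reported as mean ± spread.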

[14] = target: T2, G protein-activated inward rectifier potassium channel 1 (Homo sapiens, UniProt P48549); assay: Inhibition of Kir3.1 (unknown origin)
T2 sequence (P48549 whole entry): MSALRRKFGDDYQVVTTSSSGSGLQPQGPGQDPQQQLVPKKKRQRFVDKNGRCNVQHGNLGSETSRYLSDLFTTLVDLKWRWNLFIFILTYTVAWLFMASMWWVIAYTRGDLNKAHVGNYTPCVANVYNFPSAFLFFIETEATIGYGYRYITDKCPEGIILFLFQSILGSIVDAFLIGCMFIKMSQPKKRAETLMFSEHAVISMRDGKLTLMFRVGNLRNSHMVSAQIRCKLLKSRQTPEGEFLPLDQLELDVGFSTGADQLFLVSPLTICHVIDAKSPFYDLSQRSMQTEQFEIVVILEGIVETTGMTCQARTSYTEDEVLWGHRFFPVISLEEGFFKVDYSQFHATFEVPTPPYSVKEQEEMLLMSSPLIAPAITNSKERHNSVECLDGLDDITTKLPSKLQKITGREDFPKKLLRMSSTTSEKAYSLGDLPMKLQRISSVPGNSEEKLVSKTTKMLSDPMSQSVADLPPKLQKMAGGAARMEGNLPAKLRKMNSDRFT

[15] = target: T3, G protein-activated inward rectifier potassium channel 4 (Homo sapiens, UniProt P48544); assay: Inhibition of Kir3.4 (unknown origin)
T3 sequence (P48544 whole entry): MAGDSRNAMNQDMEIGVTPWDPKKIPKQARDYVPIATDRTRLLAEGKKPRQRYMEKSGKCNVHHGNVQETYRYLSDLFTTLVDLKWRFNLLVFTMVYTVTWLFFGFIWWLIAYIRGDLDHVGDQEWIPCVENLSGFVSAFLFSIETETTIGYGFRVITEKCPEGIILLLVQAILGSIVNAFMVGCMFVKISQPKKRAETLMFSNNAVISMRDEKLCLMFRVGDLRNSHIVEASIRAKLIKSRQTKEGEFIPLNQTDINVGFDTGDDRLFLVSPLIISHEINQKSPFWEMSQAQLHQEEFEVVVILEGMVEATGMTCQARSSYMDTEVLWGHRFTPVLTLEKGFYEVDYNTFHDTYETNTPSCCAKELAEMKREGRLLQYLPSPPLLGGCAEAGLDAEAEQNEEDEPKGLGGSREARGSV

[16] = target: T4, A-type voltage-gated potassium channel KCND3 (Homo sapiens, UniProt Q9UK17); assay: Inhibition of Kv4.3 (unknown origin)
T4 sequence (Q9UK17 whole entry): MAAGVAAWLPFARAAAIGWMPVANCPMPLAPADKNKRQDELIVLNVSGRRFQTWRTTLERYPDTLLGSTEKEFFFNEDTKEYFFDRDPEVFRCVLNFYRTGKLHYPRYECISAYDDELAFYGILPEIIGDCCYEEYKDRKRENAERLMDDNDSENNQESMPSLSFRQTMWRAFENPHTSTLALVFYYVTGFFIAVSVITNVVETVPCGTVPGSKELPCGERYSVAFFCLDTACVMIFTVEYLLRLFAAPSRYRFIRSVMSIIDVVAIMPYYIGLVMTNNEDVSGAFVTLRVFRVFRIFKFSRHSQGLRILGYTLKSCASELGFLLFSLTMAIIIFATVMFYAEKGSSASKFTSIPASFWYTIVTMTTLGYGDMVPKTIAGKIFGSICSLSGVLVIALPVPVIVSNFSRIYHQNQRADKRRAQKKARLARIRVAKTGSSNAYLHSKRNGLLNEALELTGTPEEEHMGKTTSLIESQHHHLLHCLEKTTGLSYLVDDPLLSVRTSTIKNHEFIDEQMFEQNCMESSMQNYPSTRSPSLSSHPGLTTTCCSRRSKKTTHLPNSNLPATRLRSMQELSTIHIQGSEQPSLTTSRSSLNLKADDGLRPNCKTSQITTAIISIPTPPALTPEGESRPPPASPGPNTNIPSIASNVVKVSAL

[17] = target: hERG (KCNH2) (Homo sapiens, UniProt Q12809); assay: Inhibition of human ERG at 33 uM relative to control
[18] = target: Sodium channel protein type 5 subunit alpha (Homo sapiens, UniProt Q14524); assay: Inhibition of Nav1.5 (unknown origin)
Sequence of Sodium channel protein type 5 subunit alpha (Q14524 whole entry): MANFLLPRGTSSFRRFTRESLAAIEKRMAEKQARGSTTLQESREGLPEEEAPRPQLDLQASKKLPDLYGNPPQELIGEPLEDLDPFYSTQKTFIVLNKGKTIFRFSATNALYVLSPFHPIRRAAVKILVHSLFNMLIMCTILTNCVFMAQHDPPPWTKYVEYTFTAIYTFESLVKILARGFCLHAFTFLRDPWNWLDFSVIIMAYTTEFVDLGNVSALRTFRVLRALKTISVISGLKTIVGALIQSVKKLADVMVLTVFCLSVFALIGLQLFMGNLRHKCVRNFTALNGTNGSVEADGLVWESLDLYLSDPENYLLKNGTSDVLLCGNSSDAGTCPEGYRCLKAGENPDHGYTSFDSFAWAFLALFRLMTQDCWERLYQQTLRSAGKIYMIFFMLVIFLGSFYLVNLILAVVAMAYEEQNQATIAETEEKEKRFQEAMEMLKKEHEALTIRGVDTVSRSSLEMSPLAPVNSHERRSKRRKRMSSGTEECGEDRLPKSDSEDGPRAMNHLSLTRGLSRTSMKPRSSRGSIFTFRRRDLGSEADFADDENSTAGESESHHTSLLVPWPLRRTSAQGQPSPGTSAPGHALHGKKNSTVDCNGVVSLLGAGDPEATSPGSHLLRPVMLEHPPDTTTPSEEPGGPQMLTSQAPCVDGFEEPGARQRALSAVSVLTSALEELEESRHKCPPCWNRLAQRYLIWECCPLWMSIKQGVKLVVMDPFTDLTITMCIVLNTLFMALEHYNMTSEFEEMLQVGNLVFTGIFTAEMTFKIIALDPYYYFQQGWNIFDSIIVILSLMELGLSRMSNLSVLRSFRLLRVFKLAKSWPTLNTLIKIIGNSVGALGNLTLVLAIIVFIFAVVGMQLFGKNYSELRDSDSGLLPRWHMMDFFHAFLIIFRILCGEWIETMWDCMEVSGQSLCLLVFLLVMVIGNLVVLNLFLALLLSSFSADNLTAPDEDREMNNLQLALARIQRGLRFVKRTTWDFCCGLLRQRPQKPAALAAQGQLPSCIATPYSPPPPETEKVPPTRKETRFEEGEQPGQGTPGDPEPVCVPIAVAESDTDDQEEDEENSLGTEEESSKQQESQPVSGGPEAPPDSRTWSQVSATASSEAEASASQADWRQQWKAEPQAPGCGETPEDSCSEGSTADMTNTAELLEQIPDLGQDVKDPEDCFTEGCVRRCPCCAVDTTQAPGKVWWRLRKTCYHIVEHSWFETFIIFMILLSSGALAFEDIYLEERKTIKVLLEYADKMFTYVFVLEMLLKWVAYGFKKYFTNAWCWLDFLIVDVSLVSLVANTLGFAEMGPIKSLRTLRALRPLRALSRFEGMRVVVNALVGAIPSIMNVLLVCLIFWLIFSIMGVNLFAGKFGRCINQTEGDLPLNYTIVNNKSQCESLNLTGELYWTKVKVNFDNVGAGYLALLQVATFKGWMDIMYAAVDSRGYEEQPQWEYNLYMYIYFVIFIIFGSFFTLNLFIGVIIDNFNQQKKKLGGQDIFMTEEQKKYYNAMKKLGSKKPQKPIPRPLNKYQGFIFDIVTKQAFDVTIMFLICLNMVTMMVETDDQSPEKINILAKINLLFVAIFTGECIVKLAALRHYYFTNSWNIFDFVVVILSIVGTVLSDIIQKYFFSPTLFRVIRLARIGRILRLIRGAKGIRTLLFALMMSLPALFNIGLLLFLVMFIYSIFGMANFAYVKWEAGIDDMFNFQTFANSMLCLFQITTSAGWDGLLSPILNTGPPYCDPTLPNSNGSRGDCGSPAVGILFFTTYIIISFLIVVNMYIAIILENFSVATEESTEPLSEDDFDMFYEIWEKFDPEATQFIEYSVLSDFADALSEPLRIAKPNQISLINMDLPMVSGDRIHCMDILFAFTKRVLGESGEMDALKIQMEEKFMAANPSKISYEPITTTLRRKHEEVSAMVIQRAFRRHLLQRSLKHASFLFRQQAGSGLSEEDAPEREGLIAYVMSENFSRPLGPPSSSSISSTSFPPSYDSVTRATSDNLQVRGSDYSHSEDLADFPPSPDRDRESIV

[19] = target: Voltage-dependent L-type calcium channel subunit alpha-1C (Homo sapiens, UniProt Q13936); assay: Inhibition of CaV1.2 (unknown origin)
[20] = Free drug level in rat brain at 2 umol/kg/hr administered for 4 hrs; assay type: ADME, tissue-based; conditions: in vivo
Procedure, shortened: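 Rats received a continuous intravenous infusion at 2 μmol/kg/h for 4 h. Total brain and plasma concentrations were measured at steady state. Free levels were calculated from measured unbound fractions in brain and plasma, and free brain exposure was expressed relative to free plasma exposure.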

[21] = target: T5, Glutamate [NMDA] receptor (Homo sapiens) (UniProt Q05586+Q12879+Q13224+O15399+O60391+Q14957+Q8TCU5); assay: Inhibition of NMDA receptor glycine binding site (unknown origin) at 10 uM relative to control; assay type: protein-complex assay
[22] = target: T5, Glutamate [NMDA] receptor (Homo sapiens); assay: Inhibition of NMDA receptor phencyclidine binding site (unknown origin) at 10 uM relative to control; assay type: protein-complex assay
[23] = Stability in human liver microsomes assessed as formation of iminium ions; assay type: ADME, Microsome
[24] = Dissociation constant, pKa of the compound; assay type: physicochemical
[25] = Cardiotoxicity in dog assessed as blockade of sodium channel by measuring changes in ECG at higher dose; assay type: toxicity, Canis lupus familiaris; conditions: in vivo

T1 sequence (P22460 whole entry): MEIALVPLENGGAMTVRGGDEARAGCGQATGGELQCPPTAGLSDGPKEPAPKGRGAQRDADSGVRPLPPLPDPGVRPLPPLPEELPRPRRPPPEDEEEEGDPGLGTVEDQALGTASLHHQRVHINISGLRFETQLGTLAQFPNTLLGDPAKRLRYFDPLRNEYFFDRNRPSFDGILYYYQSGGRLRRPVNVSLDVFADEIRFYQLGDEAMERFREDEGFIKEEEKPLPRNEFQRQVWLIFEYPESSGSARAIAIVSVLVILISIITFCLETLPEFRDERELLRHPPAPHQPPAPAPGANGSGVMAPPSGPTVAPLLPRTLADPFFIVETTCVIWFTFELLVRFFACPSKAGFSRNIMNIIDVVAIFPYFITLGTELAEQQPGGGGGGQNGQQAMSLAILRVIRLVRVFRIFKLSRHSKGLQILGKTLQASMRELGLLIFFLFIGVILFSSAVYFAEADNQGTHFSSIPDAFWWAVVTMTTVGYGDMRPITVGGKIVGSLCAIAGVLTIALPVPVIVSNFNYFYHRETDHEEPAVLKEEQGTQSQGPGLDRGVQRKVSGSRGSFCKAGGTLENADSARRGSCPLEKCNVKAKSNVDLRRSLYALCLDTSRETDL

Structure (SMILES)	IC50 [1]	IC50 [2]	chromatographic logD [4]	microsomal CLint [5]	Drug metabolism [6]	CL renal [7]	clearance [8]	dose excreted [10]	further results
CCCN(CC)[C@H](c1ccccn1)[C@@H](c1ccccn1)N(CC)CCC	3.2 µM	60 µM	3.3	23 µL/min/mg	Metabolite_Detected	0.7 mL/min/kg	16 mL/min/kg	6.9%	IC50 [9]: > 33 µM; IC50 [3]: 5.4 µM; Stability [23]: Stable
CCCN(CC)[C@@H](c1ccccn1)[C@H](c1cccc(C#N)c1)N(CCOC)C[C@@H](C)CO	7.3 µM	–	–	–	–	1.8 mL/min/kg	37 mL/min/kg	4.7%	IC50 [11]: 0.26 µM
c1ccc([C@@H]([C@H](c2ccccn2)N2CCCCC2)N2CCCCC2)nc1	4.8 µM	–	2.2	< 5 µL/min/mg	Metabolite_Detected	–	–	–	pKa [24]: 10.4
CCCN(C[C@H](C)O)[C@H](c1ccccn1)[C@@H](c1ccccn1)N1C2CCCC1CC2	3.4 µM	–	–	–	–	0.3 mL/min/kg	3 mL/min/kg	12%	Cp(f) [12]: 0.057 µM; Activity [25]: Toxic
CCCN(CC)[C@H](c1ccccn1)[C@@H](c1cccc(C#N)c1)N(CCOC)C[C@H](C)CO	4.8 µM	–	–	–	–	2.1 mL/min/kg	44 mL/min/kg	4.4%	IC50 [11]: 0.39 µM
COCCN(C[C@H](C)O)[C@H](c1ccccn1)[C@@H](c1ccccn1)N1C2CCC1CC(OC)C2 (stereo not given in full)	5.6 µM	–	–	–	–	7.1 mL/min/kg	25 mL/min/kg	28%	–
CCCN(CC)[C@H](c1ccccn1)[C@@H](c1ccccn1)N(CCOC)C[C@H](C)CO	10 µM	–	–	–	–	2.7 mL/min/kg	25 mL/min/kg	11%	–
c1ccc([C@H]([C@@H](c2ccccc2)N2CCCCC2)N2CCCCC2)cc1	0.41 µM	1.4 µM	4	14 µL/min/mg	Metabolite_Detected	–	–	–	IC50 [9]: > 33 µM; IC50 [3]: 0.13 µM; Stability [23]: Unstable

Continued, in another order:

IC50 [1]	IC50 [2]	chromatographic logD [4]	microsomal CLint [5]	Drug metabolism [6]	CL renal [7]	clearance [8]	dose excreted [10]	Structure (SMILES)	further results
0.22 µM	> 33 µM	4.6	58 µL/min/mg	Metabolite_Detected	–	–	–	CCCN(CCC)[C@H](c1ccccn1)[C@@H](c1ccccn1)N(CCC)CCC	IC50 [3]: > 20 µM
1.7 µM	> 33 µM	–	–	–	0.19 mL/min/kg	6.1 mL/min/kg	5.1%	CCCN(CCC)[C@H](c1ccccn1)[C@@H](c1ccccn1)N(CCC)C[C@H](O)CO	IC50 [9]: > 33 µM; IC50 [11]: 0.06 µM; Cp(f) [12]: 0.15 µM; Cp(f) [13]: 0.48 µM; IC50 [14]: 4.1 µM; IC50 [15]: 4.1 µM; IC50 [16]: 11 µM; inhibition at 33 µM [17]: 37%; IC50 [18]: 19 µM; IC50 [19]: > 33 µM; Drug uptake(free) [20]: 4%; inhibition [21]: 13%; inhibition [22]: 14%
2.1 µM	–	–	–	–	5.5 mL/min/kg	16 mL/min/kg	19%	CCCN(CCC)[C@H](c1ccccn1)[C@@H](c1ccccn1)N(C[C@@H](C)O)C[C@@H](C)O	Cp(f) [12]: 0.29 µM
2.2 µM	17 µM	2.2	< 5 µL/min/mg	Metabolite_Detected	–	–	–	c1ccc([C@H]([C@@H](c2ccccn2)N2CCCCC2)N2CCCCC2)nc1	IC50 [9]: > 33 µM; IC50 [3]: > 20 µM; pKa [24]: 10.4
1.4 µM	–	4.6	412 µL/min/mg	Metabolite_Detected	–	–	–	c1ccc([C@H]([C@H](c2ccccn2)N2CCCCC2)N2CCCCC2)nc1	pKa [24]: 8.7
2.7 µM	–	–	–	–	2.5 mL/min/kg	21 mL/min/kg	11%	CCCN(CCC)[C@H](c1ccccn1)[C@@H](c1ccccn1)N(CCOC)C[C@H](C)O	Cp(f) [12]: 0.22 µM

Source: ChEMBL document CHEMBL4392823, “Potassium channel blocking 1,2-bis(aryl)ethane-1,2-diamines active as antiarrhythmic agents” (Bioorg Med Chem Lett, 2019)
